Screening data from PubChem BioAssay.
STAT1 activator – activators of IFN-gamma induced STAT1 signaling; NIH 3T3 STAT1-luciferase reporter, luminescence; 100% = IFN-gamma alone, no compound; activation (% of control), % at 5.5 µM; hit rate 2.6% among 200,000;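 active means activation above the screen-wide mean activation plus 3 SD, cut at about 130% in these data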;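 further: raw ratio to IFN-gamma control signal so 100% means no change and 0% no light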
FLuc act counter – firefly luciferase counter-screen for stimulation assays. AID 1027. activation factor at 10 µM. P08659. 200,000 tested, under 10 active. ATPlite luciferase biochemical, luminescence, 10 min; 0 = ATP-free wells, 1 = DMSO control;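 active means luciferase activation factor, scaled between plate controls, of at least 2 with compound at 10 µM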
Target sequence (P08659 whole entry, looked up): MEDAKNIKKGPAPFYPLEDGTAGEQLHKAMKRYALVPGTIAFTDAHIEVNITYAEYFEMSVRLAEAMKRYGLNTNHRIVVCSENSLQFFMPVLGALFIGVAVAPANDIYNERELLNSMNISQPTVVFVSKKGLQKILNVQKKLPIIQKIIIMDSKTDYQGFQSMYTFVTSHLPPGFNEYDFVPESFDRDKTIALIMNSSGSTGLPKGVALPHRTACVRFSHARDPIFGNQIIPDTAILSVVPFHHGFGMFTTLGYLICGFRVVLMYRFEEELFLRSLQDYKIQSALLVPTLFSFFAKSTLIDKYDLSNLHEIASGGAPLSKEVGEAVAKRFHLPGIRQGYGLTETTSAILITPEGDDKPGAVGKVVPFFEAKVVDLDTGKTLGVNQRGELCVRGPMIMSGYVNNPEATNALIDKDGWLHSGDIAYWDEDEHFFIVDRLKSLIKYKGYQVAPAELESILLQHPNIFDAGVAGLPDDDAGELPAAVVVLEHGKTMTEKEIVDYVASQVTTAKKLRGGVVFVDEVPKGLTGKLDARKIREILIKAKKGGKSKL
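Material: Luciferase/luciferin reagent mix | Doses: Test compounds dosed from 2 mM stocks in 100% DMSO | Timing: 10 min incubation after luciferase reagent addition, room temperature | Measured by: Luminescence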
APP 5'UTR act – APP 5'UTR luciferase reporter activation; hit rate 1% among 190,000; SH-SY5Y APP 5'UTR luciferase reporter, luminescence; zero percent = DMSO vehicle wells; activation, % at 2 µM;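 active means activation above a set limit, based on mean plus 3 SD of controls, cut at about 140% in these data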
FLuc inhib CS – Photinus pyralis luciferase inhibition counter-screen. inhibition, % at 10 µM. AID 1006. ATPLite firefly luciferase biochemical luminescence, 10 min. hit rate 1.5% among 200,000. P08659;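 active means inhibition above about 50% when tested at 10 µM, limit read from the data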
NF-kB expr up – compounds increasing NF-kB expression in human neuronal cells; AID 1239; NF-kB reporter expression; active compounds read high; fold change at 12.5 µM; hit rate 1.6% among 190,000; in the data active means fold change above about 3.3
Starred values were filed as active, the others as inactive; . = no result given. Most compounds without a hit are left out; they make up all but 4.1% or so of the library.

SMILES | STAT1 activator | FLuc act counter | APP 5'UTR act | FLuc inhib CS | NF-kB expr up
Cc1ccc(S(=O)(=O)NCC(=O)Nc2ccc(C(F)(F)F)cc2)cc1 | 97.3 | 1 | 16.8 | -4.0 | 1.1
CC(C)c1ccc2oc(-c3cc(N)ccc3O)nc2c1 | 116.0 | 0.1 | 157.9* | 92.8* | 2.36
COCC(C)N=C1NN=C(c2cc(C)n(Cc3ccccc3Cl)c2C)CS1 (stereo not drawn) | 71.9 | 0.5 | 100.6 | 54.1* | 1.16
Cc1ccc(NC(=O)c2csnn2)c(C)c1 | 100.2 | 1 | 15.8 | -4.2 | 1.74
Cc1c(NC(=O)COC(=O)c2cc(-c3ccc(-c4ccccc4)cc3)nc3ccccc23)c(=O)n(-c2ccccc2)n1C | 146.5* | 0.2 | 99.6 | 84.7* | 4.11*
Cc1ccc(C(C(=O)NC(C)(C)C)N(C(=O)c2csnn2)c2ccccc2F)o1 (stereo not drawn) | 97.5 | 1.1 | -7.0 | -7.0 | 1.17
N#C/C(=C/c1ccc(N2CCOCC2)o1)c1nc2ccccc2[nH]1 | 148.7* | 0.2 | 157.9* | 81.8* | 2.78
Cc1cc(C(=O)CSc2nnnn2C)c(C)n1-c1cccc(F)c1 | 131.3* | 1 | 111.1 | 2.4 | 4.76*
Cc1ccc(NC(=O)c2nnn(-c3cc(C)cc(C)c3)c2N)cc1 | 128.7* | 1.1 | 27.4 | -8.4 | 1.49
O=C(Nc1ccc(N2CCCC2)cc1)c1cccc(F)c1 | 121.0 | 0.4 | 230.4* | 59.0* | 2.65
COc1ccc(CC(=O)Nc2cc(C)on2)cc1 | 101.7 | 1 | -5.3 | -2.4 | 1.17
Clc1ccc(CSc2nc3ccncc3[nH]2)cc1 | 52.8 | 0 | 147.2* | 97.3* | 7.47*
CCN(CC)CCn1c(NCc2ccccn2)nc2ccccc21 | 96.4 | 1 | . | -2.2 | 1
Cc1[nH]nc2ncc(C(=O)c3cc(F)ccc3O)cc12 | 104.1 | 1.1 | -10.5 | -9.8 | 0.73
Cc1cc(C)nc(NS(=O)(=O)c2ccc(NC(=O)CN3C(=O)c4ccccc4C3=O)cc2)n1 | 106.4 | 1.1 | . | -10.4 | 1.33
COc1cc(/C=C2\SC(c3ccc(C)cc3)=NC2=O)cc(OC)c1O | 97.9 | 0.6 | 16.4 | 36.4 | 1.09
COc1ccc(C(=O)/C=C/Nc2ccc([N+](=O)[O-])cc2)cc1 | 132.2* | 0.9 | 29.3 | 5.5 | 1.24
O=C(O)c1cccc(N/N=C/c2cccs2)c1 | 46.5 | 0.6 | -9.0 | 43.7 | 15*
CCOC(=O)c1c(-c2ccc(F)cc2)cn2ccccc12 | 102.4 | 1.1 | -12.4 | -5.6 | 1.29
Cc1ccc(S(=O)(=O)N(CC(=O)NCc2ccco2)C2CCCCC2)cc1 | 90.2 | 1 | -14.9 | -1.2 | 1.04
c1ccc(-c2noc(-c3cccc4ccccc34)n2)cc1 | 141.6* | 0.8 | 99.7 | 19.0 | 6.14*
CCN(Cc1ccccc1)c1ccc(/C=N/N2CCOCC2)cc1 | 112.6 | 1 | -14.0 | 2.1 | 1.64
Cc1cccc(OCc2nnc(SCC(=O)N3CCN(c4ccccc4)CC3)o2)c1C | 97.3 | 1 | 12.0 | -4.8 | 1.74
CS(=O)(=O)Nc1cccc(C2=NN(S(C)(=O)=O)C(c3ccc4c(c3)OCO4)C2)c1 (stereo not drawn) | 125.1 | 1.1 | 8.6 | -5.5 | 1.85
O=[N+]([O-])c1ccc(CSc2nc3ccccc3o2)cc1 | 132.2* | 0.8 | 177.4* | 23.5 | 5.02*
SMILES | STAT1 activator | FLuc act counter | APP 5'UTR act | FLuc inhib CS | NF-kB expr up
O=C(NCCN1CCc2ccccc2C1)C1CC(=O)N(C2CCCC2)C1 (stereo not drawn) | 104.0 | 1 | 7.1 | 2.8 | 1.04
CCCc1ccc(-c2ccc(/C=C/C(=O)O)cc2)nc1 | 122.2 | 0.1 | -46.3 | 86.0* | 3.1
Cc1nn(-c2ccccc2)c2c1/C(=N/O)CC(C)(C)C2 | 101.3 | 1.1 | 4.9 | -7.6 | 1.73
CC(C)C/C=C1\CCc2c([nH]c3ccccc23)C1=O | 143.1* | 1 | 48.0 | 3.4 | 2.54
COc1ccc(N=Nc2nc3ccc(Br)cc3n2C)cc1 | 122.1 | 0.2 | 37.7 | 84.3* | 2.68
COc1ccc(N/C=C\C(=O)c2ccc(C)cc2)cc1OC | 142.6* | 0.8 | 16.5 | 16.1 | 2.62
Cc1ccc(-n2nnc(-c3nccn3C)n2)cc1 | 72.5 | 0.1 | 96.6 | 88.1* | 4.25*
Cc1ccc(S(=O)(=O)CCC(=O)Nc2ccc3nc(C)sc3c2)cc1 | 95.5 | 1 | 11.8 | -2.4 | 0.95
O=C(NNC(=O)c1ccc(-c2ccccc2)cc1)c1ccccc1 | 124.1 | 1 | 19.9 | 2.0 | 1.46
O=C(Cc1ccccc1)Nc1ccc(N2CCCCC2)cc1 | 130.3* | 0.3 | 184.8* | 72.6* | 4.93*
CC(C)(C)C1CCc2c(sc(NC(=O)c3cccs3)c2C(N)=O)C1 (stereo not drawn) | 50.7 | 0.4 | -5.2 | 57.7* | 0.82
Cc1ccc(NC(=O)/C(C#N)=C(\N)C(Cl)(Cl)Cl)nc1 | 118.5 | 0.2 | 33.6 | 83.3* | 6.36*
CCOC(=O)Cc1c(C)nc(N)[nH]c1=O | 104.5 | 1 | 10.3 | -2.1 | 1.12
CC(=O)Nc1cccc(C(=O)N/N=C/c2ccccc2F)c1 | 143.1* | 0.7 | 46.6 | 34.8 | 2.72
CCN(CC)C(=S)SCC(=O)c1ccc(F)cc1 | 132.7* | 1 | 77.2 | 2.2 | 2.09
Cc1ccc(-c2nnc(SCc3ccccc3F)o2)cc1 | 135.2* | 0.7 | 142.3* | 25.7 | 7.34*
Cc1ccc(-n2ncc3c2ncn2c(C)nnc32)cc1C | 135.9* | 0.9 | 24.8 | 14.0 | 3.37*
O=C(Nc1ccc(OC(F)(F)F)cc1)C1=NCCN1 | 114.8 | 0.4 | 16.8 | 63.2* | 1.66
COc1cc(/C=C2/CCc3ccccc3C2=O)cc(OC)c1OC | 104.6 | 1 | 26.6 | -0.4 | 3.83*
Cc1sc(NC(=O)Cn2[nH]c(=O)c3ccccc3c2=O)nc1-c1ccccc1 | 99.1 | 1 | 5.3 | -4.6 | 2.45
O=C(Nc1cnn(C23CC4CC(CC(C4)C2)C3)c1)c1cnn2cccnc12 | 122.3 | 0.3 | 83.7 | 67.0* | 2.96
C/C(=C\C(=O)c1ccc(C)o1)Nc1ccc2c(c1)OCO2 | 105.8 | 0.5 | 90.6 | 52.0* | 1.53
Cn1c(SCc2cc(=O)[nH]c3ccccc23)nnc1-c1ccco1 | 105.0 | 1.1 | 9.1 | -8.0 | 1.04
O=C1c2ccccc2C(=O)N1CCCCN(C(=O)c1ccc([N+](=O)[O-])cc1)c1ccc(Cl)cc1 | 98.2 | 1 | -6.4 | -3.5 | 0.86
COC(=O)c1ccc(NC(=O)CCN2CCCCC2)cc1 | 93.2 | 1 | 31.1 | 1.2 | 1.06
SMILES | STAT1 activator | FLuc act counter | APP 5'UTR act | FLuc inhib CS | NF-kB expr up
CC(=O)NNc1ncnc2c1cnn2-c1ccc(C)c(C)c1 | 123.3 | 1 | 2.5 | 3.4 | 1.04
Fc1ccc(-c2nnc3ccccn23)cc1 | 91.3 | 1.1 | 3.8 | -5.6 | 1.06
O=C(/C=C/c1cccs1)Nc1cccnc1 | 126.7 | 0.4 | 62.1 | 61.7* | 1.89
O=C(COC(=O)CSc1cc(Cl)ccc1Cl)NCc1ccc2c(c1)OCO2 | 97.0 | 1.1 | -22.4 | -7.3 | 1.01
C=CCSc1n[nH]c(-c2ccc(OC)cc2)n1 | 140.5* | 0.8 | 56.2 | 20.5 | 2.65
O=C(Oc1ccccc1O)c1cccc2ccccc12 | 109.0 | 1.1 | -5.2 | -7.5 | 3.48*
